Screening data as filed in PubChem.
Only some compounds are listed: those with a hit (about 2.7% of all), similar ones and a draw of the others.
MC4R antag cAMP = blocks human MC4R cAMP signaling. MC4R-expressing cells, MTII-stimulated cAMP, LANCE TR-FRET. inhibition, % at 6.5 µM. actives 0.48% (n = 360,000). AID 540295;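 active means inhibition above its plate's cutoff, the mean of tested wells on that plate plus 3 SD, cut at about 29% in these data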;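 further: 0% = Melanotan II alone and 100% = Melanotan II plus saturating MCL0020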
Target sequence (P32245 whole entry, looked up): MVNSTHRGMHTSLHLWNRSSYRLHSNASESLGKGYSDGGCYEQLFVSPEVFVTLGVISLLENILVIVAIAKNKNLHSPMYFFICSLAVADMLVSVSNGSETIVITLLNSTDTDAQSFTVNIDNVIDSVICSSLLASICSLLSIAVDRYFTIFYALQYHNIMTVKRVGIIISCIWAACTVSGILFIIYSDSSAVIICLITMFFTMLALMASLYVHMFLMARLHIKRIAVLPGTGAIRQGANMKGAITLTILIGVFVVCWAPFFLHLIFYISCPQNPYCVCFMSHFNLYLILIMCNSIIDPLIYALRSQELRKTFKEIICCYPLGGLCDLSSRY
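Material – human MC4R-expressing U2OS cells · Repeats – no replicates · Detection – TR-FRET with Eu-cAMP and labeled anti-cAMP, 671 nm · Times – compound 30 min, challenge 1 h, detection 1 h · Compound – single nominal compound dose of 6.5 µM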
MC4R barr agon = human MC4R agonism via beta-arrestin. U2OS MC4R beta-arrestin complementation, luminescence; percent of melanotan II response, DMSO zero. activation, % at 8.9 µM. actives 0.98% (n = 360,000). AID 540308;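 active means activation above a per-plate cutoff, the mean activation of sample wells on that plate plus 3 SD, cut at about 8% in these data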
NR2E3 ag-1 = activates human photoreceptor nuclear receptor NR2E3; Q9Y5X4; GST-NR2E3/biotin-RetCOR TR-FRET, 1536-well; actives 0.12% (n = 320,000); inhibition of corepressor binding, % at 4.78 µM; AID 2300;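 active means percent inhibition above the cutoff of mean plus 3 SD of all tested compounds, set per screening campaign, cut at about 20% in these data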;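 further: 0% = DMSO wells and 100% = biotin wells as full block of FRET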
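System: GST-NR2E3 and biotin-RetCOR proteins; probe or stimulus: 7 nM biotin-RetCOR; doses: compound at 4.8 µM, single dose; schedule: Compound–protein incubation for 5 h at 4 °C; detection: time-resolved FRET; read-out: percent inhibition; controls: biotin wells as high control, 0.6% DMSO wells as low control; format: 1536-well plates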
Rev-erbA mod = modulates human Rev-erb alpha binding to DNA. P20393. actives 0.79% (n = 370,000). activity, % at 10 µM. Rev-erbα–FITC-DNA binding, fluorescence polarization, 90 min;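 active means activity above about 14%, limit read from the data; passing the limit was not always enough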;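 further: 0% = DMSO wells with 35 nM protein and 100% = DMSO wells with 750 nM protein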
PG9 binder = PG9 antibody binding by small molecule; TR-FRET gp120-PG9 antibody binding; inhibition, % at 6.7 µM; actives 0.43% (n = 360,000); in the data active means inhibition above about 8.5%
NR2E3 ag-2 = activates human NR2E3 receptor. Q9Y5X4. CHO-S Gal4-NCOR/VP16-NR2E3 two-hybrid, luciferase. inhibition of corepressor binding, % at 3.98 µM. actives 0.35% (n = 360,000). AID 602229;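 active means inhibition above the mean of all tested compounds plus 3 SD, cut at about 70% in these data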;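 further: 0% = DMSO with NR2E3 transfected cells and 100% = cells lacking NR2E3 construct; higher means lower luciferase signal from less NR2E3 corepressor binding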
MC4R barr conf = human MC4R beta-arrestin agonism confirmation; shares compounds with MC4R barr agon; U2OS MC4R beta-arrestin recruitment, luminescence; scaled DMSO 0%, Melanotan II 100%; activation, % at 8.9 µM; actives 31% (n = 2,400);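 active means mean activation across replicates above the hit cutoff set in the earlier primary screen, cut at about 8% in these data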
MOR-DOR barr ag = counter-screen for MC4R agonists: agonists of mu-delta opioid heterodimer | AID 602194 | activation, % at 9.2 µM | actives 5.8% (n = 2,400) | U2OS PathHunter beta-arrestin, beta-gal luminescence; percent of deltorphin B response, DMSO zero | shares compounds with MC4R barr agon;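 active means mean activation across replicates exceeds the hit threshold derived in the earlier primary screen, cut at about 18% in these data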;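 further: 100% = deltorphin B at 0.9 µM final and 0% = DMSO alone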
Numbers without * were called inactive; x = no result shown.

SMILES | MC4R antag cAMP | MC4R barr agon | NR2E3 ag-1 | Rev-erbA mod | PG9 binder | NR2E3 ag-2 | MC4R barr conf | MOR-DOR barr ag
CCOC(=O)c1c(-c2ccc(F)cc2)csc1NC(=O)C1CC=CCC1C(=O)O (centres undefined) | 10 | 2 | 3 | -1 | 1 | 6 | x | x
CCn1ncc([C@@H]2C[C@H]3CN(Cc4cccc(Cl)c4)C(=O)[C@]34CCCN24)c1C | 3 | -1 | 4 | 2 | -3 | -23 | x | x
O=C(Nc1ccc(S(=O)(=O)N2C[C@@H]3C[C@@H](C2)c2cccc(=O)n2C3)cc1)c1ccc(F)cc1 | 7 | 0 | -1 | 6 | 2 | -1 | x | x
Cc1ccc(NC(=O)c2ccc(S(=O)(=O)N3CCC(C)CC3)cc2)cc1 | 10 | 11* | -2 | 0 | 0 | 21 | 1 | 4
COC(=O)N(C)c1nc2ccccc2s1 | -1 | -1 | -3 | -1 | -1 | -43 | x | x
Cc1ccc2c(c1)NC(=O)CC(c1ccccc1)=N2 | 3 | -2 | -1 | -5 | 1 | -51 | x | x
CCC(C(=O)OCC(=O)NC(=O)NC(C)(C)C)c1ccccc1 (centres undefined) | 28 | 9.7* | 3 | -5 | 1 | 4 | 3 | 14
O=C(CSc1nc2ccccc2s1)Nc1ccc2c(c1)oc1ccccc12 | 4 | 17* | -4 | -2 | 2 | -13 | 5 | 4
CCNc1nc(C)cc(COC)c1C#N | -2 | -1 | 1 | -3 | 1 | -1 | x | x
CCS(=O)(=O)N1CCC(C(=O)Oc2ccccc2Br)CC1 | 0 | -1 | 0 | 9 | 0 | -24 | x | x
CC(=C/c1ccco1)/C=N/NC(=O)CSc1nnc(SCc2ccc(C)cc2)s1 | 8 | 20* | 1 | -2 | -1 | 30 | 3 | 5
CC1(C)Cc2c(sc3[nH]c(=S)n(Cc4ccccc4)c(=O)c23)CO1 | 0 | -3 | 13 | x | -1 | -19 | x | x
CCCC(=O)Oc1ccccc1C1SCc2cc(C)c(C)cc2CS1 | 10 | 16* | 1 | -4 | -1 | -30 | 5 | 4
C=CCNC(=S)NNc1nc2c(c(=O)[nH]1)C1(CCCCC1)Cc1ccccc1-2 | 6 | 15* | 0 | 1 | -1 | -1 | -3 | 6
NC(Cc1ccc(Cl)cc1)c1csc(NC(=O)Nc2ccccc2)n1 (centres undefined) | 1 | 20* | x | 2 | 2 | 12 | 22* | 13
COc1ccccc1NC(=O)COC(=O)c1cc2ccccc2cc1O | 5 | 17* | 0 | 5 | -1 | 3 | 1 | 6
O=C(NNc1nc2ccccc2s1)Nc1ccc(Cl)c(Cl)c1 | 20 | 16* | 3 | -2 | 0 | -20 | 9.2* | 10
CCOC(=O)c1c(CSC(=N)N)n(-c2ccc(C)cc2)c2cc(Br)c(OC(C)=O)cc12 | 1 | 29* | 0 | -3 | -2 | -29 | 14* | 51*
O=C(NCCc1ccc(Cl)cc1)c1cc(-c2ccccn2)nc2ccccc12 | 16 | 11* | 0 | 7 | 0 | -18 | 5 | 5
C=CCn1c(SCC(=O)c2ccc(OC)cc2)nnc1-c1cc2cccc(OC)c2o1 | -5 | 53* | 2 | 1 | 0 | 4 | 12* | 16
CCOC(=O)C1=C(COC(=O)/C=C/c2cccc(Cl)c2)NC(=O)NC1C (centres undefined) | 3 | 4 | -2 | 3 | 2 | -12 | x | x
Cn1c(SCC(=O)Nc2ccc3c(c2)oc2ccccc23)nnc1-c1ccccc1 | 17 | 10* | -1 | 13 | 3 | -5 | 5 | 4
FC(F)(F)c1cc(-c2cccs2)nc2cc(-c3cccs3)nn12 | 1 | 25* | 3 | 7 | 0 | -25 | 2 | 4
COc1cc(CNC(=O)Nc2nc(C(N)Cc3ccc(C(F)(F)F)cc3)cs2)cc(OC)c1OC (centres undefined) | -1 | 10* | x | 0 | 0 | -23 | 1 | 4
CC(C)c1ccc(NC(=O)Cn2ncn3c(cc4ccccc43)c2=O)cc1 | 4 | 12* | 0 | 3 | 1 | -17 | 2 | 8
SMILES | MC4R antag cAMP | MC4R barr agon | NR2E3 ag-1 | Rev-erbA mod | PG9 binder | NR2E3 ag-2 | MC4R barr conf | MOR-DOR barr ag
CCOc1cc(NC(=O)c2ccco2)c(OCC)cc1NC(=O)c1cc(OC)c(OC)c(OC)c1 | 0 | 13* | -1 | 5 | 2 | -46 | 4 | 53*
COc1ccc2cc3cc(C(=O)NCc4cccs4)oc3nc2c1 | -5 | 11* | -41 | x | -2 | 33 | 7 | 9
CC1=NN(c2nc(N)nc(/C(C#N)=C/c3ccc([N+](=O)[O-])o3)n2)C(C)(C)C1 | -42 | 37* | x | 1 | -1 | -3 | 163* | 172*
CSc1ncccc1C(=O)OCc1ccc([N+](=O)[O-])cc1 | 2 | 12* | 2 | -3 | -2 | -5 | 1 | 3
CCOC(=O)c1c(N)sc(C(O)(C(F)(F)F)C(F)(F)F)c1-c1ccc(Cl)cc1 | 1 | -2 | -1 | 3 | -1 | -20 | x | x
Cc1ccc(-n2nc3c4c(cccc4c2=O)-c2ccccc2-3)cc1 | 8 | 21* | 3 | -6 | -2 | -13 | 10* | 6
O=C(C1CCC(CNS(=O)(=O)c2cccs2)CC1)N1CCCCC1 (centres undefined) | 18 | 1 | 0 | -1 | -1 | -9 | x | x
Cc1ccc2nc(NC(=O)Cc3cccs3)sc2c1 | 12 | -1 | 2 | 4 | 0 | -136 | x | x
COc1ccccc1-c1cn[nH]c1-c1ccc(OCc2ccc([N+](=O)[O-])cc2)cc1O | 9 | 15* | -2 | 4 | -1 | 10 | 6 | 7
CCN1CCCC1CNC(=O)c1ccc2c(c1)NC(=O)/C(=C\c1ccc(C)cc1)S2 (centres undefined) | 7 | 15* | -3 | -10 | 0 | 13 | 13* | 3
O=C(CSc1ccc(Cl)cc1)NC(=O)c1ccccc1 | 2 | 0 | 0 | 7 | 2 | -5 | x | x
O=C(CN1CCC(NC(=O)NC2CCCC2)CC1)Nc1ccc2c(c1)OCCO2 | x | x | x | 1 | x | x | x | x
CC(C)CCNC(=O)CN(CC1CCCO1)C(=O)CCC(=O)Nc1nccs1 (centres undefined) | -3 | 1 | -2 | -1 | 2 | 21 | x | x
